Test results as given in ChEMBL document CHEMBL3872267, “Design and synthesis of phosphoryl-substituted diphenylpyrimidines (Pho-DPPYs) as potent Bruton's tyrosine kinase (BTK) inhibitors: Targeted treatment of B lymphoblastic leukemia cell lines” (Bioorg Med Chem, 2017).
pIC50: −log10 of the molar value.

Assays:
[1] = Cell cycle arrest in human Ramos cells assessed as accumulation at G0/G1 phase at 10 uM measured after 48 hrs by propidium iodide based flow cytometry (reference value: 39.95 %); assay type: functional
Outline: (§1)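 Ramos cells at about 2 × 10⁵ cells/well were treated for 48 h, then fixed overnight in 70% ethanol at 4 °C. After a PBS wash they were stained with propidium iodide for 10 min under subdued light. Cell-cycle phase distribution was determined by flow cytometry.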

[2] = Cell cycle arrest in human Ramos cells assessed as accumulation at S phase at 10 uM measured after 48 hrs by propidium iodide based flow cytometry (reference value: 55.07 %); assay type: functional; outline: as §1
[3] = Cell cycle arrest in human Ramos cells assessed as accumulation at G2/M phase at 10 uM measured after 48 hrs by propidium iodide based flow cytometry (reference value: 4.98 %); assay type: functional; outline: as §1
Ramos [4] = assay: Induction of apoptosis in human Ramos cells assessed as viable cells at 10 uM measured after 48 hrs by Annexin V-FITC/propidium iodide based flow cytometry relative to control; assay type: functional
Outline: (§2)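 Ramos cells at 1–5 × 10⁵ cells/well were treated for 48 h in medium with 5% FBS, with a DMSO solvent control. They were […], stained with Annexin V-FITC/propidium iodide, and analysed by flow cytometry.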

Ramos [5] = assay: Induction of apoptosis in human Ramos cells assessed as late apoptotic cells at 10 uM measured after 48 hrs by Annexin V-FITC/propidium iodide based flow cytometry relative to control; assay type: functional; outline: as §2
Ramos [6] = assay: Induction of apoptosis in human Ramos cells assessed as early apoptotic cells at 10 uM measured after 48 hrs by Annexin V-FITC/propidium iodide based flow cytometry relative to control; assay type: functional; outline: as §2
Ramos [7] = assay: Induction of apoptosis in human Ramos cells assessed as necrotic cells at 10 uM measured after 48 hrs by Annexin V-FITC/propidium iodide based flow cytometry (reference value: 0.2 %); assay type: functional; outline: as §2
[8] = target: Tyrosine-protein kinase BTK (Homo sapiens, UniProt Q06187); assay: Inhibition of human recombinant full-length N-terminal His-tagged BTK expressed in baculovirus infected Sf9 insect cells measured after 60 mins by ADP-Glo kinase assay
Tyrosine-protein kinase BTK, sequence (Q06187 whole entry): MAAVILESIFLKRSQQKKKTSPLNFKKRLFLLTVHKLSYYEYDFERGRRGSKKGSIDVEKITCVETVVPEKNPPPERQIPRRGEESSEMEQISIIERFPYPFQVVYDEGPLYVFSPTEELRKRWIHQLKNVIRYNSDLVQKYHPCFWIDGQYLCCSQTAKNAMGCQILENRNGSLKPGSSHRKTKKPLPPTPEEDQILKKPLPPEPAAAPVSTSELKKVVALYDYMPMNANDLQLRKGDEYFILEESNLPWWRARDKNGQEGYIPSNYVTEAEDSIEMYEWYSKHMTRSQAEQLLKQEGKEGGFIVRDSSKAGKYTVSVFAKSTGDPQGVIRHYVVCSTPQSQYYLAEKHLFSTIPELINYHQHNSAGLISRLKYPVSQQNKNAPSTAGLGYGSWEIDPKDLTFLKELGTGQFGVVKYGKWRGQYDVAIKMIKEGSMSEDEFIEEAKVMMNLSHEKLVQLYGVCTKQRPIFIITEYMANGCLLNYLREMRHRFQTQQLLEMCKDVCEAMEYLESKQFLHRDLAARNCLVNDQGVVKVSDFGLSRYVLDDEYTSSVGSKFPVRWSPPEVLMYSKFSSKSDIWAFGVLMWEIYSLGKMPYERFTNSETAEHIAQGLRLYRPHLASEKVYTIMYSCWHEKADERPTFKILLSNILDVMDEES

[9] = Antiproliferative activity against human Ramos cells measured after 48 hrs by CCK-8 assay; assay type: functional, cell-based
Outline: (§3)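 Cells seeded at 2000–3000 cells/well and kept one day at 37 °C, 5% CO₂ in RPMI1640 with 10% FBS. Viability was read by CCK-8 absorbance at 450 nm, and seeding was adjusted to give 0.5–1.2 absorbance. IC50 was derived by curve fitting.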

[10] = Antiproliferative activity against human Raji cells measured after 48 hrs by CCK-8 assay; assay type: functional, cell-based; outline: as §3
Ramos [11] = assay: Induction of apoptosis in human Ramos cells assessed as viable cells at 1 uM measured after 48 hrs by Annexin V-FITC/propidium iodide based flow cytometry relative to control; assay type: functional; details: read-out: Activity; outline: as §2
Ramos [12] = assay: Induction of apoptosis in human Ramos cells assessed as late apoptotic cells at 1 uM measured after 48 hrs by Annexin V-FITC/propidium iodide based flow cytometry relative to control; assay type: functional; outline: as §2
[13] = Cell cycle arrest in human Ramos cells assessed as accumulation at G0/G1 phase at 1 uM measured after 48 hrs by propidium iodide based flow cytometry (reference value: 39.95 %); assay type: functional; outline: as §1
[14] = Cell cycle arrest in human Ramos cells assessed as accumulation at S phase at 1 uM measured after 48 hrs by propidium iodide based flow cytometry (reference value: 55.07 %); assay type: functional; outline: as §1
[15] = Cell cycle arrest in human Ramos cells assessed as accumulation at G2/M phase at 1 uM measured after 48 hrs by propidium iodide based flow cytometry (reference value: 4.98 %); assay type: functional; outline: as §1
[16] = Cell cycle arrest in human Ramos cells assessed as accumulation at G0/G1 phase at 5 uM measured after 48 hrs by propidium iodide based flow cytometry (reference value: 39.95 %); assay type: functional; outline: as §1
[17] = Cell cycle arrest in human Ramos cells assessed as accumulation at S phase at 5 uM measured after 48 hrs by propidium iodide based flow cytometry (reference value: 55.07 %); assay type: functional; outline: as §1
[18] = Cell cycle arrest in human Ramos cells assessed as accumulation at G2/M phase at 5 uM measured after 48 hrs by propidium iodide based flow cytometry (reference value: 4.98 %); assay type: functional; outline: as §1
Ramos [19] = assay: Induction of apoptosis in human Ramos cells assessed as early apoptotic cells at 1 uM measured after 48 hrs by Annexin V-FITC/propidium iodide based flow cytometry relative to control; assay type: functional; outline: as §2
Ramos [20] = assay: Induction of apoptosis in human Ramos cells assessed as necrotic cells at 1 uM measured after 48 hrs by Annexin V-FITC/propidium iodide based flow cytometry (reference value: 0.2 %); assay type: functional; outline: as §2
Ramos [21] = assay: Induction of apoptosis in human Ramos cells assessed as viable cells at 5 uM measured after 48 hrs by Annexin V-FITC/propidium iodide based flow cytometry relative to control; assay type: functional; details: read-out: Activity; outline: as §2
Ramos [22] = assay: Induction of apoptosis in human Ramos cells assessed as late apoptotic cells at 5 uM measured after 48 hrs by Annexin V-FITC/propidium iodide based flow cytometry relative to control; assay type: functional; outline: as §2
Ramos [23] = assay: Induction of apoptosis in human Ramos cells assessed as early apoptotic cells at 5 uM measured after 48 hrs by Annexin V-FITC/propidium iodide based flow cytometry relative to control; assay type: functional; outline: as §2
Ramos [24] = assay: Induction of apoptosis in human Ramos cells assessed as necrotic cells at 5 uM measured after 48 hrs by Annexin V-FITC/propidium iodide based flow cytometry (reference value: 0.2 %); assay type: functional; outline: as §2

| SMILES | Activity [1] [%] | Activity [2] [%] | Activity [3] [%] | pIC50 [8] | pIC50 [9] | pIC50 [10] | further results |
| --- | --- | --- | --- | --- | --- | --- | --- |
| C=CC(=O)Nc1cccc(Nc2nc(Nc3ccc(OCCOC)cc3)ncc2F)c1 [SPEBRUTINIB] | 31 | 47.9 | 20.9 | – | – | – | viability at 10 µM (Ramos [4]; Homo sapiens, Ramos, 48 h, read-out: Activity): 54.2%; Activity (Ramos [5]): 20.4%; Activity (Ramos [6]): 21.1%; Activity (Ramos [7]): 4.3% |
| C=CC(=O)Nc1cccc(Nc2nc(Nc3ccc(OCCCP(=O)(OCC)OCC)cc3)ncc2F)c1 | – | – | – | 7.67 | 4.94 | 4.79 | – |
| C=CC(=O)Nc1cccc(Nc2nc(Nc3ccc(CP(=O)(OCC)OCC)cc3)ncc2F)c1 | – | – | – | 7.49 | 5.03 | 4.46 | – |
| C=CC(=O)Nc1cccc(Nc2nc(Nc3ccc(OCCCP(=O)(OCC)N4CCOCC4)cc3)ncc2Cl)c1 (stereo not drawn) | 38 | 50.8 | 11.2 | 9.09 | 5.50 | 5.17 | viability at 1 µM (Ramos [11]): 50.9%; Activity (Ramos [12]): 5.9%; Activity [13]: 36.9%; Activity [14]: 55.4%; Activity [15]: 7.68%; Activity [16]: 36.4%; Activity [17]: 54.3%; Activity [18]: 9.29%; Activity (Ramos [19]): 27.7%; Activity (Ramos [20]): 15.6%; viability at 5 µM (Ramos [21]): 40.2%; Activity (Ramos [22]): 7.5%; Activity (Ramos [23]): 37.6%; Activity (Ramos [24]): 14.7% |
| C=CC(=O)Nc1cccc(Nc2nc(Nc3ccc(CP(=O)(OCC)OCC)cc3)ncc2Cl)c1 | – | – | – | 8.91 | 4.93 | 4.87 | – |
| C=CC(=O)N1CCC[C@@H](n2nc(-c3ccc(Oc4ccccc4)cc3)c3c(N)ncnc32)C1 [IBRUTINIB] | 43.2 | 50.2 | 6.57 | – | – | – | Activity (Ramos [4]): 52%; Activity (Ramos [6]): 37%; Activity (Ramos [7]): 0.1% |
| C=CC(=O)Nc1cccc(Nc2nc(Nc3ccc(OCCCP(=O)(OCC)OCC)cc3)ncc2Cl)c1 | – | – | – | 7.97 | 5.27 | 5.22 | – |
| C=CC(=O)Nc1cccc(Nc2nc(Nc3ccc(CP(=O)(OCC)N4CCOCC4)cc3)ncc2Cl)c1 (stereo not drawn) | – | – | – | 6.95 | 4.56 | 5.11 | – |
